Assays:
[1] = melting temperature; fluorescence melt of hairpins on a sequencing array, two-state fit, raised by 9.35 °C to match UV melts; conditions: sodium 0.088 M
In short: (§1)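 Cy3 signals were normalised both to pre-quench Cy3 and to control constructs. They came from library hairpins carrying annealed Cy3 and quencher oligos on a sequenced MiSeq flow cell, imaged in 50 mM Na-HEPES pH 8.0, 25 mM NaCl, in 2.5 °C steps up to 60 °C. Bootstrapped two-state fits gave melting temperature and folding enthalpy, and four replicates were combined by inverse variance. Fitted temperatures were then raised by 9.35 °C to match UV melts.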

[2] = folding enthalpy; higher = less favourable; fluorescence melt of hairpins on a sequencing array, two-state fit; conditions: sodium 0.088 M
In short: as §1

Row | Sequence | Tm [1] | folding enthalpy [2]
1 | GACACCGGAAACGGTATC ((.((((....)))).)) | 36.1 °C | -15.9 kcal/mol
2 | GACACCGGAAACGGTGCC (.(((((....))))).) | 48.8 °C | -13.4 kcal/mol
3 | GACACGCGAAAGCGAGTC (((.(((....))).))) | 60.5 °C | -24.3 kcal/mol
4 | GACACGCGAAAGCGCGTC (((.(((....))).))) | 63.9 °C | -25.2 kcal/mol
5 | GACACGGGAAACTGTGTC (((((.(....).))))) | 53.5 °C | -42.2 kcal/mol
6 | GACACTCCGAAAGGAGTC (((..(((....)))))) | 32 °C | -7.77 kcal/mol
7 | GACACTGGAAACAGCGTC (((.(((....))).))) | 46.4 °C | -35.2 kcal/mol
8 | GACACTGGAAACAGTGCC (.(((((....))))).) | 43.2 °C | -14.8 kcal/mol
9 | GACAGCCCGAAAGGGGTC (((..(((....)))))) | 34.6 °C | -11.4 kcal/mol
10 | GACAGCGAAAGCTAGTC ((((((....))).))) | 51.2 °C | -22.6 kcal/mol
11 | GACAGCGAAAGCTCAGTC ((((((....)))..))) | 38.7 °C | -11.5 kcal/mol
12 | GACAGCGAAAGCTTAGTC ((((((....)))..))) | 38.1 °C | -19 kcal/mol
13 | GACAGCGAAAGCTTTGTC ((((((....)))..))) | 37.5 °C | -16 kcal/mol
14 | GACAGCGCGAAAGCGGTC (((..(((....)))))) | 41.8 °C | -11.4 kcal/mol
15 | GACAGGCGAAAGCCAGTC (((.(((....))).))) | 58.1 °C | -25.8 kcal/mol
16 | GACAGGCGAAAGCCCGTC (((.(((....))).))) | 52.9 °C | -22.3 kcal/mol
17 | GACAGGGGAAACCCTATC ((.((((....)))).)) | 28 °C | -12.8 kcal/mol
18 | GACAGGGGAAACCCTGTC (((((((....))))))) | 66.4 °C | -42.6 kcal/mol
19 | GACAGTGGAAACACTGCC (.(((((....))))).) | 46 °C | -14.5 kcal/mol

Row | Sequence | Tm [1] | folding enthalpy [2]
20 | GACAGTGGAAACATTGTC ((((.((....)).)))) | 43 °C | -32.4 kcal/mol
21 | GACATACCGAAAGGTGTC (((..(((....)))))) | 41.3 °C | -18.2 kcal/mol
22 | GACATAGGAAACTACGTC (((.(((....))).))) | 30 °C | -15.1 kcal/mol
23 | GACATCACGAAAGTGGTC (((..(((....)))))) | 34.7 °C | -14.5 kcal/mol
24 | GACATCCGAAAGGAGTC (((.(((....)))))) | 45.4 °C | -21.2 kcal/mol
25 | GACATCGGAAACAATGTC (((((.(....).))))) | 34.1 °C | -33 kcal/mol
26 | GACATCGGAAACGATGCC (.(((((....))))).) | 44.9 °C | -12.5 kcal/mol
27 | GACATGCGAAAGCAGTC (((.(((....)))))) | 51.9 °C | -16.9 kcal/mol
28 | GACATGGGAAACCATATC ((.((((....)))).)) | 28 °C | -14 kcal/mol
29 | GACATTGAAAAATGTC ((((((....)))))) | 50.3 °C | -31.1 kcal/mol
30 | GACATTGGAAACAATGCC (.(((((....))))).) | 38.1 °C | -21.5 kcal/mol
31 | GACCAACGAAAGTTCGTC (((.(((....))).))) | 34.9 °C | -24.4 kcal/mol
32 | GACCAACGAAAGTTTGTC (((.(((....))).))) | 41.7 °C | -26.9 kcal/mol
33 | GACCACACGAAAGTGGTC (((..(((....)))))) | 57 °C | -30.9 kcal/mol
34 | GACCACCGAAAGGTAGTC (((.(((....))).))) | 47 °C | -31.6 kcal/mol
35 | GACCACGAAAGTGAAGTC ((((((....)))..))) | 40.2 °C | -21.7 kcal/mol
36 | GACCACGAAAGTGCGGTC ((((((....)))..))) | 43.2 °C | -19.3 kcal/mol
37 | GACCACGAAAGTGGAGTC ((((((....)))..))) | 38.4 °C | -11.5 kcal/mol

Reference: the array DNA melting data of Ke et al. (doi:10.1101/2024.01.08.574731)
